Compound activity from PubChem BioAssay.
This is a sample that favours compounds with a hit; in the whole collection about 1.8% have one here.
EBNA-1 inhibitor – blocks EBNA-1 binding to DNA; EBNA-1 DNA binding, fluorescence polarization; inhibition, % at 14.8 µM; 300,000 tested, 0.34% active; in the data active means inhibition above about 28%
GSTO1 counter – counter-screen for RBBP9 inhibitors: inhibitors of human GSTO1; P78417; recombinant GSTO1, activity-based probe fluorescence polarization; inhibition, % at 5.96 µM; 300,000 tested, 1.1% active; AID 1974;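 active means inhibition above the campaign mean inhibition plus 3 SD, cut at about 35% in these data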;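 further: 0% = GSTO1-1 with DMSO and 100% = wells lacking GSTO1-1 enzyme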
Apaf-1 inh – human Apaf-1 inhibition. O14727. reconstituted apoptosome caspase-3 activity, DEVD-Rh110 fluorescence. inhibition, % at 20 µM. 330,000 tested, 0.71% active. AID 489030; active means inhibition of at least 40% at 20 µM;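 further: plate controls were DMSO wells for no effect and DEVD-CHO caspase inhibitor wells for full effect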
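Material: biochemical Apaf-1 apoptosome reconstitution. Medium: Hepes buffer, pH 7.5. Also added: cytochrome c activation, bis-DEVD rhodamine 110 substrate. Timing: 30 min compound preincubation, 50 min activation, room temperature. Measured by: rhodamine 110 fluorescence at Ex 480/Em 540 nm.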
ZTA DNA inh – ZTA (EBV) inhibition in EBNA-1 counter-screen | AID 2234 | inhibition, % at 11 µM | 320,000 tested, 0.15% active | ZTA-DNA binding, fluorescence polarization; in the data active means inhibition above about 33%
proCasp3 act – activators of human procaspase-3 | recombinant procaspase-3 D3A, Ac-DEVD-pNA absorbance 405 nm | activation, % at 8.5 µM | P42574 | 330,000 tested, 0.11% active | AID 463141;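 active means activation above the mean of all tested compounds plus 3 SD, cut at about 21% in these data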;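 further: 0% = DMSO alone and 100% = DMSO wells spiked with extra 5 µM PC-3 D3A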
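assay system = Procaspase-3 D3A mutant | signal = absorbance at 405 nm, 0 and 120 min | times = 1 h preincubation plus 2 h reaction at 25 °C | repeats = single replicate | read-out = % activation between DMSO and enzyme-spiked controls | medium = Zinc-free HEPES saline buffer with Triton X-100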
proCasp7 act – activates human procaspase-7, counter-screen for procaspase-3 activators; 330,000 tested, 0.093% active; recombinant procaspase-7, Ac-DEVD-pNA absorbance 405 nm; D23A/D198A/D206A triple mutant, cannot self-cleave; scale: DMSO 0, 5 µM enzyme 100; activation, % at 8.5 µM; P55210; AID 463210;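 active means percent activation above the screen-wide mean plus 3 SD, cut at about 25% in these data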
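System: Uncleavable procaspase-7 mutant enzyme; Amount: 2 µM procaspase-7 mutant as dispensed; Schedule: 1 h compound preincubation, 2 h substrate cleavage, 25 °C; Measured by: 405 nm absorbance of p-nitroaniline; Evaluation: percent activation from buffer-corrected 0–120 min absorbance change; Control set: low DMSO alone, high DMSO plus 5 µM PC-7.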
EBNA-1 confirm – EBNA-1 (EBV) inhibition, confirmation. 830 tested, 35% active. inhibition, % at 14.8 µM. shares compounds with EBNA-1 inhibitor. Recombinant EBNA-1 DBD, Cy5-DNA fluorescence polarization;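 active means mean inhibition across replicates above a set limit taken from the earlier primary screen, cut at about 28% in these data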;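 further: plate controls were EBNA-1 protein with DMSO for no effect and wells lacking EBNA-1 for full effect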
ZTA DNA inh trip – ZTA (EBV) inhibition, triplicate counter-screen | Zta-ZRE DNA binding, Cy5 fluorescence polarization | 830 tested, under 10 active | shares compounds with EBNA-1 inhibitor | inhibition, % at 11.1 µM | AID 2328;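 active means mean inhibition over triplicates above a set limit taken from the primary EBNA-1 screen, cut at about 37% in these data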;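 further: purified full length Zta protein with Cy5 labeled ZRE DNA probe; 0% = Zta with DMSO and 100% = wells lacking Zta protein; inhibitors lower polarization by freeing the labeled DNA probe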
Starred values were filed as active, the others as inactive; nt = no result given.

SMILES	EBNA-1 inhibitor	GSTO1 counter	Apaf-1 inh	ZTA DNA inh	proCasp3 act	proCasp7 act	EBNA-1 confirm	ZTA DNA inh trip
Cc1cc(NS(=O)(=O)c2ccc(NC(=O)c3ccc([N+](=O)[O-])s3)cc2)nc(C)n1	nt	nt	21	nt	10	3	nt	nt
NC(=O)C1CCN(CC(=O)Nc2ccc(S(=O)(=O)N3CCOCC3)cc2)CC1	-14	10	0	1	0	4	nt	nt
O=C(O)c1nn(CCOc2ccc(Br)cc2)c(=O)c2ccccc12	-15	-14	36	7	14	0	nt	nt
CCOc1cc(/C=C2/C(=O)ON=C2C)ccc1OCc1ccccc1	2	-2	6	3	3	-4	nt	nt
Cc1ccc(-n2c(=O)c3ccc(C(=O)NCc4ccco4)cc3n(Cc3ccccc3C#N)c2=O)cc1	50*	-4	18	-12	1	5	22	12
Cc1ccc(C(=O)NC(=S)Nc2ccc3[nH]c(=O)[nH]c3c2)cc1	43*	-5	4	33	-7	-14	34*	12
Cc1cc(C)c2cc(C#N)c(SCC(=O)Nc3ccc4c(c3)OCO4)nc2c1	32*	-11	-27	-2	6	4	50*	1
Cc1csc(NC(=O)CSc2nnc(NC(=O)C3CC(=O)N(c4ccccc4)C3)s2)n1 (configuration not stated)	-8	-4	11	9	4	2	nt	nt
Cc1[nH]c2ccccc2c1/C=C/C(=O)c1ccncc1	38*	5	-1	-3	-3	0	9	-4
Cc1ccc(NC(=O)c2sc3ncn(CC(=O)N4CCN(c5ccccn5)CC4)c(=O)c3c2C)cc1Cl	31*	-5	28	-13	-5	-2	-3	-1
N#Cc1c(N)n(CCNC(=O)c2ccccc2)c2nc3ccccc3nc12	-2	0	-15	11	-1	-1	nt	nt
CC(C)[C@H](NC(=O)c1ccccc1)C(=O)OCC(=O)c1c(N)n(C)c(=O)n(C)c1=O	nt	nt	-6	nt	1	5	nt	nt
Cc1ccc(C)c(NC(=O)CSc2ccc(-c3cccs3)nn2)c1	25	-4	-6	12	1	0	nt	nt
CCOc1ccccc1C1C(C#N)=C(N)N(N(C)C)C2=C1C(=O)CCC2 (configuration not stated)	-2	3	-3	1	-1	-1	nt	nt
CCOc1ccc(N(CC(=O)N/N=C(\C)c2cccc(NC(C)=O)c2)S(=O)(=O)c2ccccc2)cc1	53*	-4	23	-2	3	-2	10	7
C(=N\Nc1nc(N2CCCC2)nc(N2CCCC2)n1)/c1ccccc1OCc1ccccc1	38*	-8	27	-16	-3	6	24	-2
Cc1ccc2c(c1)nnn2C1CCN(S(=O)(=O)c2ccc(C(=O)NC3CCCC3)cc2)CC1	35*	-2	18	17	4	-1	36*	5
Cn1c(N)c(C(=O)COC(=O)CSc2cccc3cccc(Cl)c23)c(=O)n(C)c1=O	32*	4	-8	6	8	-4	46*	22
Cc1nc(-c2ccccc2)nc2[nH]c(-c3ccccc3)cc(=O)c12	28*	-2	19	-5	2	0	18	-3
Cc1ccc(-c2nnn(CC(=O)Nc3ccc(S(=O)(=O)N4CCC(C)CC4)cc3)n2)cc1	11	1	-16	12	3	5	nt	nt
O=[N+]([O-])c1ccccc1NCCNc1ncc(C(F)(F)F)cc1Cl	62*	-7	7	25	-10	-1	53*	11
NC(=O)c1cc(-c2ccccc2)sc1NC(=O)Cc1ccc(S(=O)(=O)N2CCOCC2)s1	31*	3	12	-5	-1	-12	53*	3
Cc1cc(C)c2c(N)c(C(=O)N/N=C/c3cccnc3)sc2n1	-20	5	1	-9	-5	5	nt	nt
C=CCn1c(SCC(=O)NCc2ccco2)nc2sc(C)c(C)c2c1=O	42*	5	3	-13	-2	2	14	6
Nc1nc(NCCc2ccccc2)nc(NCCO)c1[N+](=O)[O-]	-4	-4	2	6	4	-1	nt	nt
SMILES	EBNA-1 inhibitor	GSTO1 counter	Apaf-1 inh	ZTA DNA inh	proCasp3 act	proCasp7 act	EBNA-1 confirm	ZTA DNA inh trip
O=C(NCCc1c[nH]c2ccccc12)C1CCC(Cn2c(=S)[nH]c3ccccc3c2=O)CC1 (configuration not stated)	28*	-12	21	15	18	2	7	-5
Cc1sc2nc(SCC(=O)Nc3ccccc3F)[nH]c(=O)c2c1C	30*	-3	3	1	-2	1	42*	-16
COc1ccc(NC(=O)Nc2ccc(OC)cc2)cc1	54*	19	4	4	-3	4	32*	0
Cc1ccccc1NC(=S)N=Nc1c(O)n(C)c2ccc(S(=O)(=O)N3CCOCC3)cc12	42*	36*	-1	-1	17	3	15	9
Cc1ccc(SCC(=O)OCC(=O)NCC2CCCCC2)cc1C	-8	14	12	2	-1	10	nt	nt
COc1ccccc1N(CCC#N)C(=S)Nc1ccc(S(=O)(=O)N2CCOCC2)cc1	nt	nt	2	nt	-15	-9	nt	nt
COC(=O)c1ccc(COc2ccccc2/C=N/NS(=O)(=O)c2ccc(C)cc2)cc1	67*	-1	-5	4	2	13	29*	14
O=C(COC(=O)c1cc(Br)ccc1O)Nc1ccc2c(c1)OCCO2	49*	-2	10	6	11	14	22	1
COc1ccc(N2CCN(C(=O)COC(=O)c3ccc(C)o3)CC2)cc1	-2	6	-7	-3	13	-3	nt	nt
Cc1ccc2oc(-c3cccc(NC(=O)Cc4cccs4)c3)nc2c1	34*	3	-7	7	3	0	14	-3
Cc1nn(CC(=O)NCc2cccc3ccccc23)c(=O)c2ccccc12	31*	-1	4	1	4	4	7	0
COc1ccc(CN2C=C3C(=O)C(C)(OC(=O)C4CCCC4)C(=O)C=C3C=C2c2ccsc2)cc1 (configuration not stated)	-8	33	20	-11	2	-31	nt	nt
Cc1ccc(S(=O)(=O)NCCC(=O)N2CCN(c3ccccc3)CC2)cc1C	nt	nt	11	nt	5	3	nt	nt
